Reference: ChEMBL document CHEMBL4613302, “Synthesis and Antiproliferative Activity of Nitric Oxide-Donor Largazole Prodrugs” (ACS Med Chem Lett, 2020)
Calls of active or inactive are those of the source. The rule behind the calls is not given here.

Assays:
[1] = Induction of NO production in PBS buffer at 0.1 mM in presence of L-cysteine measured for 1 to 24 hrs by Griess method; type: functional
Summary of the method: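 Griess assay for NO release: each compound at 0.1 mM in 50 mM phosphate buffer, pH 7.4, at 37 °C, with l-cysteine at 0.5 mM and at 5 mM. Nitrite yield is given as % of the initial compound concentration at 1 h, 5 h and 24 h. Values are the average of three independent experiments.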

[2] = tested on: U2OS; assay: Antiproliferative activity against human U2OS cells assessed as reduction in cell viability incubated for 24 hrs by MTT assay; type: functional, cell-based
Summary of the method: (§1)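 Growth inhibition was read at 24, 48 and 72 h in U-2OS, Caco-2 and IMR-32 cells. EC50 values are the mean of n = 3 independent experiments ± SEM.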

[3] = tested on: U2OS; assay: Antiproliferative activity against human U2OS cells assessed as reduction in cell viability incubated for 48 hrs by MTT assay; type: functional, cell-based; summary of the method: as §1
[4] = tested on: U2OS; assay: Antiproliferative activity against human U2OS cells assessed as reduction in cell viability incubated for 72 hrs by MTT assay; type: functional, cell-based; summary of the method: as §1
[5] = tested on: Caco-2; assay: Antiproliferative activity against human Caco2 cells assessed as reduction in cell viability incubated for 24 hrs by MTT assay; type: functional, cell-based; conditions: Caco-2, 24 h; summary of the method: as §1
[6] = tested on: Caco-2; assay: Antiproliferative activity against human Caco2 cells assessed as reduction in cell viability incubated for 48 hrs by MTT assay; type: functional, cell-based; conditions: Caco-2, 48 h; summary of the method: as §1
[7] = tested on: Caco-2; assay: Antiproliferative activity against human Caco2 cells assessed as reduction in cell viability incubated for 72 hrs by MTT assay; type: functional, cell-based; conditions: Caco-2, 72 h; summary of the method: as §1
[8] = tested on: IMR-32; assay: Antiproliferative activity against human IMR32 cells assessed as reduction in cell viability incubated for 24 hrs by MTT assay; type: functional, cell-based; conditions: IMR-32, 24 h; summary of the method: as §1
[9] = tested on: IMR-32; assay: Antiproliferative activity against human IMR32 cells assessed as reduction in cell viability incubated for 48 hrs by MTT assay; type: functional, cell-based; conditions: IMR-32, 48 h; summary of the method: as §1
[10] = tested on: IMR-32; assay: Antiproliferative activity against human IMR32 cells assessed as reduction in cell viability incubated for 72 hrs by MTT assay; type: functional, cell-based; conditions: IMR-32, 72 h; summary of the method: as §1
[11] = Chemical stability of compound in HEPES assessed as compound hydrolysis at 500 ug/ml measured upto 24 hrs by HPLC-UV/MS analysis; type: physicochemical
[12] = Chemical stability of compound in DMSO assessed as compound hydrolysis at 500 ug/ml measured upto 24 hrs by HPLC-UV/MS analysis; type: physicochemical
[13] = Stability of compound in human plasma assessed as compound hydrolysis at 500 ug/ml measured upto 24 hrs by HPLC-UV/MS analysis; type: ADME, cell-free
[14] = Induction of NO production in PBS buffer at 0.1 mM measured for 1 to 24 hrs by Griess method; type: functional
Summary of the method: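 Compound at 0.1 mM in 50 mM phosphate buffer, pH 7.4, incubated at 37 °C without l-cysteine. Released NO was measured as nitrite by the Griess method and given as % of the initial compound concentration at 1, 5 and 24 h. Values are the average of three independent experiments.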

Compound	Activity [1]	EC50 [2]	EC50 [3]	EC50 [4]	EC50 [5]	EC50 [6]	EC50 [7]	EC50 [8]	EC50 [9]	EC50 [10]	Stability [11]	Stability [12]	Stability [13]	Activity [14]
CC(C)[C@@H]1NC(=O)[C@]2(C)CSC(=N2)c2csc(n2)CNC(=O)C[C@@H](/C=C/CCSC(=O)CCCCO[N+](=O)[O-])OC1=O	Active	1950 nM	309 nM	170 nM	11.2 µM	38 nM	8.13 nM	15.1 nM	19.5 nM	12 nM	Stable	Stable	Stable	Active
CC(C)[C@@H]1NC(=O)[C@]2(C)CSC(=N2)c2csc(n2)CNC(=O)C[C@@H](/C=C/CCSC(=O)CCC(CO[N+](=O)[O-])O[N+](=O)[O-])OC1=O (some centres not stated)	Active	468 nM	741 nM	1000 nM	9.12 µM	5.62 nM	4.47 nM	29.5 nM	61.7 nM	50.1 nM	Stable	Stable	Stable	Active
CCCCCCCC(=O)SCC/C=C/[C@@H]1CC(=O)NCc2nc(cs2)C2=N[C@@](C)(CS2)C(=O)N[C@@H](C(C)C)C(=O)O1 [LARGAZOLE]		20400 nM	372 nM	331 nM	> 10000 µM	759 nM	14.5 nM	34.7 nM	30.2 nM	12.3 nM				
